Assay [1] concerns MDA-MB-231 (ER− breast adenocarcinoma) cells. In words: MTT cytotoxicity assay, 72 h. Type of assay: cell-based, human. Conditions: read-out: IC50, after 72 h incubation, MDA-MB-231. Put shortly: (§1)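 Cell lines (ATCC) grown in DMEM with […], 10% FCS and antibiotic–antimycotic at 37 °C, 5% CO2. […] IC50 was calculated from means of at least two or three independent experiments in triplicate or quadruplicate.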
(Tetrazolium dyes change colour on reduction, which living cells bring about.)

The subject of assay [2] is BJ human foreskin fibroblasts. Nature of the assay: alamarBlue. Conditions: read-out: IC50, after 72 h incubation, BJ, normal fibroblasts. Format: cell-based. In outline: (§2)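 CEM cells grown in RPMI 1640 with 20% FBS; G-361 and BJ cells in DMEM with 10% FBS. All media had 2 mM L-glutamine and 1% penicillin-streptomycin, 37 °C, 5% CO2. Six concentrations of compound, 0.2–50 μM (3× dilution), were applied for 72 h, with a resazurin (alamarBlue) read-out. IC50 came from means of at least two or three independent experiments in triplicate or quadruplicate.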
Background: Alamar Blue is a resazurin reagent that responds to reducing activity.

In assay [3] the test system is HeLa cervical carcinoma cells. Nature of the assay: MTT cytotoxicity assay, 72 h. Type of assay: cell-based, human. Put shortly:
as §1

Assay [4] relates to HT-29 colon adenocarcinoma cells. In words: MTT cytotoxicity assay, 72 h. Type of assay: cell-based, human. The following applies: read-out: IC50, after 72 h incubation, HT-29. Put shortly:
as §1

Assay [5] relates to MCF-7 (ER+ breast adenocarcinoma) cells. In words: MTT cytotoxicity assay, 72 h. Type of assay: cell-based, human. The following applies: for IC50: read-out: IC50, after 72 h incubation, MCF-7. Put shortly:
as §1

The subject of assay [6] is PC-3 prostate cancer cells. Nature of the assay: MTT cytotoxicity assay, 72 h. Type of assay: cell-based, human. In outline: as §1
For assay [7], the system named is A549 lung adenocarcinoma cells. In words: MTT cytotoxicity assay, 72 h. Type of assay: cell-based, human. The following applies: read-out: IC50, after 72 h incubation, A549. Put shortly: as §1
Assay [8] concerns MRC-5 normal fetal lung fibroblasts. In words: MTT cytotoxicity assay, 72 h. Format: cell-based, human. The following applies: read-out: IC50, after 72 h incubation, MRC-5.
Assay [9] has as its system G-361 malignant melanoma cells. In words: alamarBlue. Type of assay: cell-based, human. Conditions: read-out: IC50, after 72 h incubation, G-361. Put shortly:
as §2

The test system of assay [10] is CEM T-lymphoblastic leukemia cells. Nature of the assay: alamarBlue. Format: cell-based, human. Conditions: read-out: IC50, after 72 h incubation, CEM. Put shortly: as §2

The values that follow come from paper PMC9043769 (RSC Advances, 2021).

For orientation: IC50 means the midpoint of a concentration-inhibition curve.

The structures appear in SMILES notation. Where two headings read alike, the source gives them in different places.

With `N.N.[Cl][Pt][Cl]` [Cis-Pt, cisplatin], the IC50 in assay [1] (MTT, 72 h) was determined as 2.6 µM; in assay [2] it was 9.6 µM; in assay [3] (read-out: IC50, after 72 h incubation, HeLa, MTT), 2.1 µM; in assay [4] (MTT, 72 h), 4.1 µM; in assay [5] (MTT, 72 h), 1.6 µM; in [6] (read-out: IC50, after 72 h incubation, PC-3, MTT), 4.5 µM. The IC50 is 3.2 µM in assay [7] (MTT, 72 h); 0.2 µM in assay [8] (MTT, 72 h, normal cells); 4.5 µM in assay [9]; 0.8 µM in [10].

Take `C[C@]12CCC(=O)C(O)=C1CC[C@@H]1[C@@H]2CC[C@]2(C)C(=O)CC[C@@H]12` [For, formestane]: the IC50 in assay [1] (Homo sapiens, MDA-MB-231, 72 h) was 19.6 µM; in [3] (Homo sapiens, HeLa, read-out: IC50, after 72 h incubation, HeLa), 3.4 µM; in assay [4] (Homo sapiens, HT-29, 72 h), > 100 µM; in [5] (Homo sapiens, MCF7, 72 h), > 100 µM; in [6] (Homo sapiens, read-out: IC50, after 72 h incubation, PC-3) it was 26.4 µM; in assay [7] (Homo sapiens, A549, 72 h), 38.6 µM. Besides, the IC50 in assay [8] (Homo sapiens, MRC5, 72 h) is > 100 µM. Moreover, the “Toxicity toward MCF-7 tumor cells (in words)” value in assay [5] (MTT, 72 h) is recorded as “no toxicity”.
